Data set [1] has as its system Mus musculus. The data set is described as follows: Antinociceptive activity in Kunming mouse model of acute pain assessed as inhibition of acetic acid-induced writhes at 5 mg/kg, ip administered 30 mins prior to acetic acid challenge measured for 30 mins. The data set is classed as functional, organism-based. An outline of the steps: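 Acute-pain model in mice: compounds given ip, and writhing counted against vehicle-injected mice.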

In data set [2] the test system is Mus musculus. Put plainly: Antinociceptive activity in po dosed Kunming mouse model of STZ-induced diabetic neuropathy pain assessed as complete reversal of mechanical hyperalgesia. Type of data set: functional, organism-based. An outline of the steps:
(§1)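 Streptozotocin-diabetic mice with mechanical hyperalgesia were dosed orally (n = 8), with vehicle and gabapentin groups for comparison. Data are mean ± SEM. Significance vs vehicle by one-way ANOVA followed by Bonferroni test.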

Data set [3] deals with Mus musculus. Put plainly: Antinociceptive activity in ip dosed Kunming mouse model of acute pain assessed as inhibition of acetic acid-induced writhes administered 30 mins prior to acetic acid challenge measured for 30 mins. Conditions: for ED50: read-out: ID50 (the source's name). The data set is classed as functional. An outline of the steps:
(§2)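 Acetic acid-induced writhing in mice after ip dosing, with a vehicle-injected group for comparison. Reported as mean ± SEM of 12 mice per group. Significance vs vehicle by one-way ANOVA followed by Bonferroni test.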

The subject of data set [4] is Mus musculus. The data set is described as follows: Antinociceptive activity in Kunming mouse assessed as increase in licking latency time at 0.08 mg/kg, ip by hot plate test. Type of data set: functional, organism-based.
In data set [5] the test system is Mus musculus. Put plainly: Antinociceptive activity in ip dosed Kunming mouse model of formalin-induced pain assessed as reduction of time spent in licking in phase 1 administered 30 mins before formalin injection measured for 5 mins. Type of data set: functional, organism-based. An outline of the steps: (§3)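 Formalin test scored in phase I and phase II after ip dosing, against a vehicle group (n = 10). Control drugs used: morphine and ibuprofen. Data are mean ± SEM. Significance vs vehicle by one-way ANOVA followed by Bonferroni test.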

Data set [6] is described as follows: Selectivity index, ratio of LD50 for toxicity in Kunming mouse to ID50 for antinociceptive activity in Kunming mouse model of acute pain. The data set is classed as organism-based. Conditions: in vivo, read-out: Selectivity Index.
For data set [7], the system named is Mus musculus. Put plainly: Antinociceptive activity in ip dosed Kunming mouse model of formalin-induced pain assessed as reduction of time spent in licking in phase 2 administered 30 mins before formalin injection measured for 15 to 30 mins. The data set is classed as functional, organism-based. An outline of the steps:
as §3

Data set [8] has as its system Mus musculus. Put plainly: Toxicity in ip dosed Kunming mouse by Karber's method. The data set is classed as organism-based. As to conditions: in vivo.
For data set [9], the system named is Mus musculus. Put plainly: Antinociceptive activity in Kunming mouse model of acute pain assessed as inhibition of acetic acid-induced writhes at 0.08 mg/kg, ip administered 30 mins prior to acetic acid challenge measured for 30 mins in presence of nonselective opioid antagonist naloxone. Type of data set: functional, organism-based.
The test system of data set [10] is Mus musculus. Put plainly: Antinociceptive activity in Kunming mouse model of acute pain assessed as inhibition of acetic acid-induced writhes at 0.08 mg/kg, ip administered 30 mins prior to acetic acid challenge measured for 30 mins relative to control. Type of data set: functional. Summed up:
as §2

Data set [11] deals with Mus musculus. Put plainly: Antinociceptive activity in Kunming mouse model of STZ-induced diabetic neuropathy pain assessed as increase in paw withdrawal mechanical threshold at 0.2 to 0.4 mg/kg, po relative to gabapentin. Type of data set: functional. Summed up: as §1
Data set [12] deals with Mus musculus. The data set is described as follows: Antinociceptive activity in Kunming mouse model of STZ-induced diabetic neuropathy pain assessed as increase in paw withdrawal mechanical threshold at 50 mg/kg, po. Type of data set: functional, organism-based. Summed up:
as §1

The subject of data set [13] is Mus musculus. Put plainly: Antinociceptive activity in Kunming mouse model of formalin-induced pain assessed as reduction of time spent in licking in phase 1 at 2 mg/kg, ip administered 30 mins before formalin injection measured for 5 mins. The data set is classed as functional, organism-based. Summed up:
as §3

The subject of data set [14] is Mus musculus. Put plainly: Antinociceptive activity in Kunming mouse model of formalin-induced pain assessed as reduction of time spent in licking in phase 2 at 2 mg/kg, ip administered 30 mins before formalin injection measured after 15 mins up to 30 mins. The data set is classed as functional, organism-based. Summed up: as §3
Data set [15] concerns Mus musculus. The data set is described as follows: Antinociceptive activity in Kunming mouse model of acute pain assessed as inhibition of acetic acid-induced writhes at 0.8 mg/kg, ip administered 30 mins prior to acetic acid challenge measured for 30 mins in presence of nonselective opioid antagonist naloxone. The data set is classed as functional, organism-based.
For data set [16], the system named is Mus musculus. The data set is described as follows: Antinociceptive activity in Kunming mouse assessed as increase in licking latency time at 0.02 to 0.08 mg/kg, ip by hot plate test. Type of data set: functional, organism-based. In general terms: Hot-plate and tail-flick tests time the reaction to a heat stimulus.
For data set [17], the system named is Mus musculus. Put plainly: Antinociceptive activity in Kunming mouse model of formalin-induced pain assessed as reduction of time spent in licking in phase 1 at 60 mg/kg, ip administered 30 mins before formalin injection measured for 5 mins. Type of data set: functional, organism-based. Summed up: (§4)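 Formalin test in mice with phases I and II scored separately. Compounds given ip, n = 10 per group. Data are mean ± SEM, compared with the vehicle group by one-way ANOVA followed by the Bonferroni test.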

Data set [18] relates to Mus musculus. Put plainly: Antinociceptive activity in Kunming mouse model of formalin-induced pain assessed as reduction of time spent in licking in phase 2 at 60 mg/kg, ip administered 30 mins before formalin injection measured after 15 mins up to 30 mins. Type of data set: functional, organism-based. An outline of the steps:
as §4

SMILES strings stand for the structures. Active and inactive are the calls of the source.

As usually defined, the LD50 is the dose expected to kill half of the subjects tested. The low end stands for greater toxicity, the high end for lower toxicity. The inhibition in vivo is the relative decrease from the control value, in per cent.

As for `CC1=C2CC[C@@H]3[C@@H](O)[C@@]2(C[C@@H](O)[C@@]2(O)[C@H]1[C@@H](O)[C@H](O)C2(C)C)C[C@@]3(C)O`, in the data set with Mus musculus [1], the inhibition entry was “inactive”.

For the compound `CC1(C)[C@H]2O[C@H]2[C@H]2[C@](C)(O)[C@@H]3CC[C@@H]4[C@@H](O)[C@@]3(C[C@@H](O)[C@@]21O)C[C@@]4(C)O`, the Activity entry in the data set on Mus musculus [2], with Mus musculus [5] and with Mus musculus [7] was “Dose-dependent effect” in each case. Moreover, the inhibition result with Mus musculus [3] is “Dose-dependent effect”. Moreover, the ED50 in the data set on Mus musculus [3] stood at 0.0469 mg/kg. Moreover, in the data set on Mus musculus [4], the outcome was Active. Moreover, in [6], the selectivity ratio turned out to be 5.8. The compound also gave an LD50 with Mus musculus [8] of 0.271 mg/kg. In the data set with Mus musculus [9], the inhibition result was “Active”. For the same compound, in the data set on Mus musculus [10], the inhibition in vivo at 0.08 mg/kg is 73.7%. The “fold change (FC)” value with Mus musculus [11] was 100.

With `NCC1(CC(=O)O)CCCCC1`, in the data set with Mus musculus [12], the outcome was Active.

On to `C=C1[C@@H]2[C@@H](O)[C@H](O[C@@H]3O[C@H](CO)[C@@H](O)[C@H](O)[C@H]3O)C(C)(C)[C@@]2(O)[C@H](O)C[C@]23C[C@@](C)(O)[C@H](CC[C@@H]12)[C@H]3O`, for which the inhibition result with Mus musculus [1] is “inactive”.

As to `C=C1[C@@H]2CC[C@@H]3C[C@@]2(C[C@@H](O)[C@@]2(O)[C@@H]1[C@H](O)[C@H](O)C2(C)C)C[C@@]3(C)O`, the inhibition result in the data set with Mus musculus [1] is “Active”.

Regarding `C=C1C[C@@]23C[C@@H](O)[C@@]4(O)[C@H](C(=C)[C@@H]2CC[C@@H]1[C@H]3O)[C@@H](O)[C@H](O)C4(C)C`, the inhibition entry in the data set on Mus musculus [1] was “inactive”.

Take `CC1(C)[C@@H](O[C@@H]2O[C@H](CO)[C@@H](O)[C@H](O)[C@H]2O)[C@@H](O)[C@H]2[C@](C)(O)[C@@H]3CC[C@@H]4[C@@H](O)[C@@]3(C[C@@H](O)[C@@]21O)C[C@@]4(C)O`: the inhibition result in the data set with Mus musculus [1] is “inactive”.

For the compound `CN1CC[C@]23c4c5ccc(O)c4O[C@H]2[C@@H](O)C=C[C@H]3[C@H]1C5` [MORPHINE], the ED50 in the data set with Mus musculus [3] was 0.343 mg/kg. The result in the data set on Mus musculus [13] and with Mus musculus [14] was Active. In addition, the inhibition result with Mus musculus [15] was “inactive”.

For `CC1(C)[C@@H](O[C@@H]2O[C@H](CO)[C@@H](O)[C@H](O)[C@H]2O)[C@@H](O)[C@@H]2[C@@](C)(O)[C@@H]3CC[C@@H]4C[C@@]3(C[C@@H](O)[C@@]21O)C[C@@]4(C)O`, in the data set on Mus musculus [1], the inhibition entry was “Active”.

`CC1(C)[C@@H](O)[C@H](O)[C@H]2[C@](C)(O)[C@@H]3CC[C@@H]4[C@@H](O)[C@@]3(C[C@@H](O)[C@@]21O)C[C@@]4(C)O`: the Activity entry in the data set with Mus musculus [2], in the data set with Mus musculus [5] and in the data set on Mus musculus [7] was “Dose-dependent effect” in each case. The inhibition result in the data set on Mus musculus [3] was “Dose-dependent effect”. The ED50 in the data set with Mus musculus [3] amounted to 0.0727 mg/kg. In [6], the selectivity ratio was 24.6. This compound also showed an LD50 in the data set with Mus musculus [8] of 1.791 mg/kg. The inhibition result in the data set with Mus musculus [9] is “Active”. In addition, the inhibition in vivo at 0.08 mg/kg in the data set with Mus musculus [10] was found to be 64.2%. Also, the “fold change (FC)” value in the data set with Mus musculus [11] was found to be 100. Further, in the data set on Mus musculus [16], the result was inactive.

With `CC1(C)[C@@H](O)C[C@H]2[C@](C)(O)[C@@H]3CC[C@@H]4[C@@H](O)[C@@]3(C[C@@H](O)[C@@]21O)C[C@@]4(C)O` [GRAYANOTOXIN III], in the data set on Mus musculus [10], the inhibition in vivo at 0.08 mg/kg stood at 55.6%.

For `C=C1[C@@H]2[C@H](O)[C@H](O)C(C)(C)[C@@]2(O)[C@H](O)C[C@]23C=C(C)[C@H](CC[C@@H]12)[C@H]3O`, the inhibition result with Mus musculus [1] is “inactive”.

In the case of `CC(C)Cc1ccc(C(C)C(=O)O)cc1` (stereo not drawn), the result in the data set with Mus musculus [17] was inactive. The result with Mus musculus [18] was Active.

As to `C=C1[C@@H]2CC[C@@H]3[C@@H](O)[C@@]2(C[C@@H](O)[C@@]2(O)[C@H]1C[C@H](O)C2(C)C)C[C@@]3(C)O`, the inhibition result with Mus musculus [1] is “Active”.

Consider `C=C1[C@@H]2[C@@H](O)[C@H](O)C(C)(C)[C@@]2(O)[C@H](O)C[C@]23C[C@@](C)(O)[C@H](CC[C@@H]12)[C@H]3O`, for which, in the data set with Mus musculus [1], the inhibition result is “inactive”.

`CC1(C)[C@H]2O[C@H]2[C@H]2[C@](C)(O)[C@@H]3C[C@@H](O)[C@@H]4[C@@H](O)[C@@]3(C[C@@H](O)[C@@]21O)C[C@@]4(C)O`: the inhibition result in the data set on Mus musculus [1] was “Active”.

Take `CC1(C)[C@@H](O)[C@@H](O)[C@@H]2[C@@](C)(O)[C@@H]3CC[C@@H]4[C@@H](O)[C@@]3(C[C@@H](O)[C@@]21O)C[C@@]4(C)O`: the inhibition result with Mus musculus [1] was “Active”.

Regarding `C=C1[C@@H]2[C@H](O)[C@H](O[C@@H]3O[C@H](CO)[C@@H](O)[C@H](O)[C@H]3O)C(C)(C)[C@@]2(O)[C@H](O)C[C@]23C[C@@](C)(O)[C@H](CC[C@@H]12)[C@H]3O`, the inhibition result in the data set with Mus musculus [1] was “inactive”.

Turning to `CC1(C)[C@@H](O[C@@H]2O[C@H](CO)[C@@H](O)[C@H](O)[C@H]2O)[C@H](O)[C@H]2[C@](C)(O)[C@@H]3CC[C@@H]4[C@@H](O)[C@@]3(C[C@@H](O)[C@@]21O)C[C@@]4(C)O`, the inhibition result in the data set with Mus musculus [1] was “Active”.

The values are drawn from ChEMBL document CHEMBL3763151, “Antinociceptive Grayanoids from the Roots of Rhododendron molle” (J Nat Prod, 2015).
